# HCT116 PTEN-null = PTEN-deleted cell growth suppression; viability, % at 10 µM; HCT116 PTEN-null viability, CellTiter-Glo, 60 h; active compounds read low; actives 1.2% (n = 140,000);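 active = viability at or below a set limit, 4 SD under the median of all tested compounds, cut at about 3.7% in these data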;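 note: PTEN knockout HCT116 line with beta catenin targeted HCT116 as companion control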
# TNAP inh hi DEA = TNAP (human) inhibition, high acceptor | P05186 | purified TNAP, CDP-star luminescence, 1 M DEA | inhibition, % at 20 µM | actives 0.03% (n = 200,000);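 active = over 50% inhibition of tissue-nonspecific alkaline phosphatase at 20 µM in the single-dose screen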;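 note: plate controls were DMSO wells for no effect and EDTA-quenched wells as full inhibition for full effect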
# Target sequence (P05186 whole entry, looked up): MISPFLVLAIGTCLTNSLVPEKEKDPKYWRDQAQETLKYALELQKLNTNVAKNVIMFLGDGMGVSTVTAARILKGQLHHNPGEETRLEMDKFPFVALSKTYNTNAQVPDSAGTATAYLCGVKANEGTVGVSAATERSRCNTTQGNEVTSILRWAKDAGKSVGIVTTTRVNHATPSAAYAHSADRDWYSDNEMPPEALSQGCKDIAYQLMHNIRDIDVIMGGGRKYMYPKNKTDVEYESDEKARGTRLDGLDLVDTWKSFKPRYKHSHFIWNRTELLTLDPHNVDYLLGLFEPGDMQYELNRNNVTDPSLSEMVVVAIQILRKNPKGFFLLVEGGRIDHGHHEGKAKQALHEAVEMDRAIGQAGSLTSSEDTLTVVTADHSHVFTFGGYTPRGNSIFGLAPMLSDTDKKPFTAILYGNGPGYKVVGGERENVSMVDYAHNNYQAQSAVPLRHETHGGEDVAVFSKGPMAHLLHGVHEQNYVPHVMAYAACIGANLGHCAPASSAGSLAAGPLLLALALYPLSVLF
# TNAP act hiacc = TNAP (human) activation, high acceptor; P05186; purified TNAP, CDP-star luminescence, 1 M DEA, 30 min; active compounds read high; 0 = EDTA background, 1 = DMSO-only activity; 200,000 tested, under 10 active; activation factor at 20 µM;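 active = activation factor at least 2 at 20 µM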
#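 Control set: EDTA negative control, DMSO positive control / Assay system: human TNAP / Quantity: TNAP 1/800 final / Evaluation: TNAP activation factor scaled between EDTA and DMSO control wells / Measured by: luminescent substrate turnover signal / Compound dosing: one dose, 20 µM / Times: 30 min enzyme reaction at room temperature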
# TNAP inh no acc = inhibitors of human TNAP without phosphate acceptor | purified TNAP, CDP-star luminescence, 30 min | inhibition, % at 20 µM | actives 0.26% (n = 200,000);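 active = tissue-nonspecific alkaline phosphatase inhibition above about 50% at 20 µM in the single-dose screen, limit read from the data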;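 note: 0% = DMSO negative control and 100% = EDTA positive control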
# Lmaj promast = inhibitors of Leishmania major promastigote growth. actives 9% (n = 200,000). Leishmania major promastigotes, resazurin fluorescence viability. inhibition, % at 10 µM; in the data active = inhibition above about 50%;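 note: promastigotes grown with compound for 44 hours at 28 °C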
# bCat KO growth = beta-catenin-lacking colon tumor cell growth suppression. HCT116 beta-catenin knockout viability, CellTiter-Glo, 60 h; active compounds read low. actives 1.5% (n = 140,000). viability, % at 10 µM;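 active = viability at or under a set limit, the compound median less 4 SD, cut at about 6% in these data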;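 note: 0% = Hyamine 1622 control at 20 µM and 100% = untreated cell control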
# * marks the source's active call; other numbers are inactive results; · = no result shown. Compounds with a hit are over-represented: about 9.6% of the library has one in this group of screens.
SMILES,HCT116 PTEN-null,TNAP inh hi DEA,TNAP act hiacc,TNAP inh no acc,Lmaj promast,bCat KO growth
Cc1c(CCOC(=O)c2cc([N+](=O)[O-])cc([N+](=O)[O-])c2)sc[n+]1CC(=O)c1ccccc1,·,4.5,1,48.5,28.1,·
CCc1nnc(NC(=O)c2ccc(S(=O)(=O)N3CCCCC3C)cc2)s1 (stereo unspecified),94.5,-8.8,1.1,-14.6,-3.4,104.8
CN(Cc1ccccc1)CC(O)COc1ccc(CNCc2cccnc2)cc1 (stereo unspecified),·,-8.2,1.1,-6.8,80.9*,·
O=C(COC(=O)/C=C/c1ccco1)NCCc1ccccc1,·,-2.0,1,-5.3,-6.2,·
Cc1ccc(/C=C/C(=O)Nc2nnc(C)s2)o1,109.7,-6.2,1.1,-11.7,54.6*,101.5
Cc1ccc(C)c(NC(=S)NC(NC(=O)OCc2ccccc2)C(Cl)(Cl)Cl)c1 (stereo unspecified),92.4,-1.2,1,-10.8,57.6*,84.2
CCCCCCc1cc2cc(S(=O)(=O)c3ccc(F)c(Cl)c3)c(=O)oc2cc1O,3.1*,-2.2,1,-25.4,0.1,2.9*
CCCCN(C(=O)CSc1nnc(Nc2ccccc2)s1)c1c(N)n(CCC)c(=O)[nH]c1=O,·,-3.5,1,-7.7,0.0,·
CN(CCc1cnn(C)c1)Cc1nc(CC2CC2)no1,·,-3.8,1,-4.8,-3.7,·
O=C1/C(=C/c2ccc(O)c([N+](=O)[O-])c2)SC(=S)N1Cc1ccccc1,·,31.7,0.7,26.2,15.9,·
C=CCc1ccccc1OCCNCCCOC,93.9,-0.9,1,-21.2,83.4*,76.5
COC(=O)C1CSC(c2ccc(Cl)cc2)N1C(=O)c1ccccc1 (stereo unspecified),·,-4.8,1,-4.9,3.9,·
Cc1ccccc1OCCNCC(C)O (stereo unspecified),·,-5.1,1.1,-12.9,-3.9,·
CCN(CC)S(=O)(=O)c1cccc(NC(=O)COC(=O)c2cccs2)c1,·,-5.0,1.1,-7.0,-3.3,·
Nc1cc(Oc2ccc(F)cc2F)cc([N+](=O)[O-])c1,·,-4.6,1,-16.4,-9.1,·
Cc1cc(Cl)ccc1NC(=S)NCc1cccs1,104.8,-4.1,1,-9.5,77.0*,87.1
CN(Cc1cccc(C(F)(F)F)c1)Cc1nc(-c2cnccn2)no1,·,-3.5,1,1.3,-1.6,·
CCN(CC)S(=O)(=O)c1cccc(NC(=O)c2ccc(C#N)cc2)c1,·,-2.1,1,-14.1,4.1,·
Cc1ccc(Cl)cc1N1CCN(C(=O)c2cc3c(=O)[nH]c4ccccc4c3n2C)CC1,6.2,-3.3,1,-5.4,32.0,5.6*
O=C(NC(=S)Nc1ccccc1N1CCCC1)c1ccc([N+](=O)[O-])cc1,72.4,-2.4,1,-16.3,15.5,75.8
O=C1/C(=C/c2ccc([N+](=O)[O-])cc2)C=C(c2ccccc2)N1c1ccc(O)cc1,2.2*,22.5,0.8,22.1,99.9*,2.2*
CCOC(=O)C1CCN(Cc2cn(C)nc2-c2ccc(Oc3ccccc3)cc2)CC1,·,-5.0,1.1,-5.9,78.8*,·
Cn1c(CCC(=O)OCC(=O)NCc2ccc3c(c2)OCO3)nc(=O)c2ccccc21,·,-2.3,1,-4.0,-11.2,·
O=C(CCN1CCc2ccccc2CC1)c1ccc2c(c1)OCCO2,92.5,-5.6,1.1,-10.7,88.8*,75.2
COc1cc(C2CC(c3cccnc3)=NN2c2ccc(F)cc2)cc(OC)c1OC (stereo unspecified),·,-10.3,1.1,-50.6,16.3,·
SMILES,HCT116 PTEN-null,TNAP inh hi DEA,TNAP act hiacc,TNAP inh no acc,Lmaj promast,bCat KO growth
COc1ccc(C2=NOC(Cn3c(Cc4ccc(Cl)cc4)nc4c3c(=O)n(C)c(=O)n4C)C2)cc1 (stereo unspecified),71.8,-2.5,1,8.6,63.9*,74.0
CN(C)CCCN(Cc1cc2cc3c(cc2[nH]c1=O)OCO3)C(=S)Nc1cccc(Cl)c1,·,-5.1,1.1,-6.6,92.8*,·
CCOC(=O)C1(CC2CCCCO2)CCN(S(=O)(=O)c2ccsc2)CC1 (stereo unspecified),·,-1.8,1,-0.7,-2.8,·
COc1ccc2[nH]c(=O)c(C(c3nnnn3C3CCCC3)N(C)C3CCCCC3)cc2c1 (stereo unspecified),76.8,-7.9,1.1,-5.8,53.1*,78.3
COc1cc(/C=N/NC(=O)CC23CC4CC(CC(C4)C2)C3)cc(Br)c1OCC(=O)N(C)C,62.4,-5.4,1.1,3.3,92.8*,65.9
COc1ccc(Cl)cc1NC(=O)CN(C)CC(=O)Nc1ccccc1N1CCOCC1,·,-1.9,1,4.0,54.4*,·
O=C1C2C3C=CC(C3)C2C(=O)N1c1ccc(N2CCN(c3ccccn3)CC2)c([N+](=O)[O-])c1 (stereo unspecified),·,5.5,0.9,-5.5,75.8*,·
COc1cc(/C=C/C(=O)c2ccc(Cl)s2)cc(OC)c1O,4.5,49.0,0.5,25.4,100.1*,4.5*
O=C(Nc1ccccc1C(F)(F)F)c1ccc(CN2CCC(Cc3ccccc3)CC2)cc1,76.7,-2.7,1,-6.7,63.8*,75.0
COC(=O)CCCCC1SCC(NC(=O)c2ccccc2)C1=O (stereo unspecified),·,-0.1,1,-8.2,-2.6,·
CCCCCCCn1c(=N)n(CC(=O)c2ccco2)c2ccccc21,2.0*,-2.0,1,-2.3,100.4*,4.7*
Cn1cc(Cl)c(C(=O)Nc2cnn(Cc3ccc(F)cc3)c2)n1,95.6,-0.6,1,-4.6,98.6*,95.2
CCOc1cc(N2CCOCC2)c(OCC)cc1NC(=O)COC(=O)c1cc2ccccc2cc1O,85.8,-1.9,1,-11.0,62.1*,85.9
COc1ccc(N(C)S(=O)(=O)c2cccc(C(=O)Nc3cc(OC)ccc3OC)c2)cc1,·,1.1,1,-3.4,81.7*,·
CN(Cc1ccccc1)CC(O)COc1ccc(CNCCCOc2cccnc2)cc1 (stereo unspecified),·,-2.7,1,-7.2,90.7*,·
COC(=O)NCC(c1cccnc1)N1CCN(c2ccccc2)CC1 (stereo unspecified),86.8,-6.5,1.1,-13.5,45.1,85.7
O=C(NCc1ccncc1)Nc1ccccc1F,·,-6.4,1.1,-9.3,-2.8,·
CCCCN(CC)S(=O)(=O)c1ccc(C(=O)N(CCCN(C)C)c2nc3cc(C)cc(C)c3s2)cc1,·,-3.7,1,-11.8,100.1*,·
Clc1ccc2c(c1)C(c1cccs1)=NNC(c1cccnc1)=N2,83.6,1.4,1,-1.0,18.8,78.2
CC1=C(C)C(=O)NC(Nc2nc(C)c3cc(C)cc(C)c3n2)N1 (stereo unspecified),·,·,·,·,100.2*,·
CCCNC(=O)Cn1c(=O)cnc2ccccc21,107.3,1.3,1,-8.7,-0.3,97.0
Cn1c(=NC(=O)c2ccccc2[N+](=O)[O-])sc2cc(S(C)(=O)=O)ccc21,97.5,-4.8,1,-3.4,48.6,94.9

# Source: PubChem BioAssay (several laboratories)
